Compound activity (PubChem BioAssay)
Hits are enriched below; roughly 2.7% of the tested compounds scored in any of these assays.
IMP-1 inh-1: IMP-1 metallo-beta-lactamase inhibitors, primary screen, biochemical, epi-absorbance readout, Pseudomonas aeruginosa enzyme; metallo-beta-lactamase IMP-1 (Pseudomonas aeruginosa); purified IMP-1, nitrocefin hydrolysis, epi-absorbance fluorescence; inhibition, % at 5.6 µM; 290,000 compounds, 0.45% hits; AID 1556, 2009;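 active = inhibition above the mean plus 3 SD of all compounds in the same screening run, cut at about 4.5% in these data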;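 also: 0% = IMP-1 with DMSO and 100% = DMSO wells lacking enzyme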
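System – purified recombinant IMP-1 beta-lactamase · Input – IMP-1 dispensed at 0.2 nM · Timing – 15 min preincubation plus 25 min reaction at 25 °C · Signal – Epi-absorbance fluorescence, 480 nm excitation, 530 nm emission · Measure – percent IMP-1 inhibition derived from blank-referenced optical density · Controls – Enzyme-plus-DMSO low control, enzyme-free DMSO high control · Replication – singlicate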
M18AAP inhibitor: PfM18AAP inhibitors, malaria aminopeptidase, primary screen, biochemical, QFRET, recombinant enzyme; H-Glu-NHMec fluorogenic cleavage; inhibition, % at 7.35 µM; 290,000 compounds, 1.2% hits; AID 1822, 2009;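 active = inhibition above the campaign mean inhibition over all tested compounds plus 3 SD, cut at about 28% in these data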;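 also: 0% = plate median of test compound wells and 100% = 2 mM ZnCl2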
VIM-2 inhibitor: VIM-2 metallo-beta-lactamase inhibitors, primary screen, biochemical, epi-absorbance readout, Pseudomonas aeruginosa enzyme; inhibition, % at 5.6 µM; purified VIM-2, nitrocefin hydrolysis, epi-absorbance fluorescence; 290,000 compounds, 0.89% hits;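 active = inhibition above the mean of all tested compounds plus 3 SD, cutoff set per screening run, cut at about 7.5% in these data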;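 also: red hydrolysis product quenches plate fluorescence so inhibitors raise well fluorescence; 0% = enzyme with DMSO and 100% = DMSO without enzyme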
Fh CTSL1 inh: Fasciola hepatica cathepsin L1 inhibitors, primary screen, counter-screen for PFM18AAP inhibitor project, biochemical, QFRET, fluorogenic peptide substrate | 300,000 compounds, 0.49% hits | inhibition, % at 5.96 µM | recombinant F. hepatica cathepsin L1, Z-Leu-Arg-MCA fluorescence;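 active = inhibition above the mean of all tested compounds plus 3 SD, set per screening campaign, cut at about 17% in these data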;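 also: 0% = plate median of test compound wells and 100% = 1 µM Z-Phe-Ala-diazomethylketone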
IMP-1 inh-2: IMP-1 metallo-beta-lactamase inhibitors, confirmation, selectivity assay for selective VIM-2 inhibitor project, biochemical, epi-absorbance readout, triplicate. shares compounds with VIM-2 inhibitor. purified IMP-1, nitrocefin hydrolysis, epi-absorbance fluorescence. inhibition, % at 5.6 µM. 1,300 tested, under 10 active. AID 1856, 2009; call rule not given here;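 also: 0% = enzyme with vehicle and 100% = vehicle without enzyme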
VIM-2 FRET inh: VIM-2 inhibitors in FRET format, confirmation, artefact control for selective VIM-2 inhibitor project, biochemical, epi-absorbance artifact exclusion; 1,300 compounds, 23% hits; shares compounds with VIM-2 inhibitor; inhibition, % at 5.6 µM; purified VIM-2, CCF2 FRET substrate hydrolysis;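 active = inhibition above the mean of all tested compounds plus 3 SD, cut at about 19% in these data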;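 also: 0% = VIM-2 plus DMSO and 100% = no enzyme wells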
TEM-1 counter: TEM-1 serine beta-lactamase inhibitors, counter-screen for VIM-2 inhibitor project, biochemical, epi-absorbance, HTS; AID 1866, 2009; Purified TEM-1, nitrocefin hydrolysis, epi-absorbance fluorescence; shares compounds with VIM-2 inhibitor; 1,300 compounds, 3% hits; inhibition, % at 5.6 µM;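 active = inhibition above that campaign's mean inhibition plus 3 SD, cut at about 0.46% in these data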;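 also: 0% = TEM-1 with DMSO and 100% = TEM-1 with 100 µM potassium clavulanate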
Target sequence (P62593 whole entry, looked up): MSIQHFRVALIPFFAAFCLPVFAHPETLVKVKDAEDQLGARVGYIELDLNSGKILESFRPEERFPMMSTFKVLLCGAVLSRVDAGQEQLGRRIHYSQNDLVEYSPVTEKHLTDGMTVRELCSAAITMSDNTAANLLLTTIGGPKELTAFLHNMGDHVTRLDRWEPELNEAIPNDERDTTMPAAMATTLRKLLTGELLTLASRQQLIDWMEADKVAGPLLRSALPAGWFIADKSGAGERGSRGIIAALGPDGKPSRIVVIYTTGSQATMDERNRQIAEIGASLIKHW
VIM-2 inh conf: VIM-2 metallo-beta-lactamase inhibitors, confirmation, biochemical, epi-absorbance, hits shared with IMP-1 screen | inhibition, % at 5.6 µM | shares compounds with VIM-2 inhibitor | AID 2187, 2009 | 1,300 compounds, 96% hits | purified VIM-2, nitrocefin hydrolysis;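 active = inhibition of the VIM-2 beta-lactamase enzyme above about 11% from the earlier first-round screen, limit read from the data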;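 also: 0% = VIM-2 with DMSO and 100% = buffer wells without enzyme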
Active calls of the source: *.

For Cc1c(CC(=O)O)c(=O)oc2c(C)c3occ(-c4ccc(F)cc4)c3cc12 the results were IMP-1 inh-1 2.1, M18AAP inhibitor -16.7, VIM-2 inhibitor 15.2*, IMP-1 inh-2 0.9, VIM-2 FRET inh 5.4, TEM-1 counter -11.6 and VIM-2 inh conf 25.3*.
O=C(NCCN1CCOCC1)c1cc(-c2ccc(F)cc2)on1 was read as IMP-1 inh-1 -3.6, M18AAP inhibitor -3.0, VIM-2 inhibitor -1.1 and Fh CTSL1 inh 1.0.
For OC(CON=C1c2ccccc2-c2ccccc21)CN1CCNCC1 (configuration not stated) the results were IMP-1 inh-1 -0.6, M18AAP inhibitor 2.6, VIM-2 inhibitor 30.1*, Fh CTSL1 inh 2.6, IMP-1 inh-2 -3.2, VIM-2 FRET inh -3.5, TEM-1 counter -6.5 and VIM-2 inh conf 45.2*.
For Cc1cc(C)n(-c2ccc([N+](=O)[O-])cc2-c2nn[nH]n2)n1 the results were IMP-1 inh-1 -1.7, M18AAP inhibitor -0.3, VIM-2 inhibitor 25.6*, Fh CTSL1 inh 0.4, IMP-1 inh-2 -3.3, VIM-2 FRET inh 53.4*, TEM-1 counter -4.7 and VIM-2 inh conf 32.6*.
For COc1cc2cc(C(=O)N(C)C3CCS(=O)(=O)C3)[nH]c2cc1OC (configuration not stated) the results were IMP-1 inh-1 -4.9, M18AAP inhibitor -1.8, VIM-2 inhibitor 8.1* and Fh CTSL1 inh 0.9.
COc1cc(NC(=S)NCCCN2CCOCC2)c(OC)cc1Cl was read as IMP-1 inh-1 -3.2, M18AAP inhibitor 3.4, VIM-2 inhibitor -1.4 and Fh CTSL1 inh 1.0.
Screening Nc1c(C(=O)c2ccccc2)sc2nsc(SCCN3CCOCC3)c12 returned IMP-1 inh-1 -1.8, M18AAP inhibitor 27.2, VIM-2 inhibitor 1.8 and Fh CTSL1 inh 2.2.
Screening C(#Cc1ccccc1)C[N+]1(CC#Cc2ccccc2)CCCC1 returned IMP-1 inh-1 -4.7, M18AAP inhibitor -6.0, VIM-2 inhibitor -0.5 and Fh CTSL1 inh 1.2.
For CCOc1ccc(CNC(=O)Cn2c(=O)c3cccn3c3ccccc32)cc1 the results were IMP-1 inh-1 6.2*, M18AAP inhibitor -6.2, VIM-2 inhibitor -1.2 and Fh CTSL1 inh 3.0.
For NC(=O)c1sc2nc(N3CCOCC3)c3c(c2c1N)CCCC3 the results were IMP-1 inh-1 -0.8, M18AAP inhibitor -34.3, VIM-2 inhibitor 2.2 and Fh CTSL1 inh 0.6.
CC(C)Sc1nc(SCC(=O)O)c2c3c(sc2n1)COC(C)(C)C3 was read as IMP-1 inh-1 -0.3, M18AAP inhibitor -5.4, VIM-2 inhibitor 24.2*, Fh CTSL1 inh 1.9, IMP-1 inh-2 -4.1, VIM-2 FRET inh 22.7*, TEM-1 counter -5.0 and VIM-2 inh conf 8.8*.
CCN(CC)CCSc1nnc2c3cc(C)ccc3n(Cc3ccccc3)c2n1 was read as IMP-1 inh-1 -2.2, M18AAP inhibitor 3.8, VIM-2 inhibitor 22.8*, Fh CTSL1 inh 7.8, IMP-1 inh-2 -3.1, VIM-2 FRET inh 3.7, TEM-1 counter -7.3 and VIM-2 inh conf 42.6*.
